Measurements reported in ChEMBL document CHEMBL1123837, “1-Amino-substituted 4-methyl-5H-pyrido[3',4':4,5]pyrrolo[3,2-c]pyridines: a new class of antineoplastic agents” (J Med Chem, 1987).
Calls of active or inactive are those of the source. No cut-off for these calls is given here.

What was measured:
Mus musculus [1] = assay: In vivo antitumor activity was evaluated on L1210 leukemia model and median survival day was determined at 50 mg/kg dosage concentration; type: functional
In short: (§1)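 L1210 leukemia, 10^5 viable cells inoculated ip on day 0 into CDF1 hybrid male or female mice, 10 mice per group. Compounds were given ip in distilled water (0.1 mL/10 g body weight) on days 1-5. Vehicle controls were treated the same way. NCI protocols were followed. T/C = median survival day of treated mice / median survival day of vehicle controls × 100.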

Mus musculus [2] = assay: In vivo antitumor activity was evaluated on L1210 leukemia model and number of survivors (animals) was determined at 20 mg/kg dosage concentration; number of survivors given as 0/10; type: functional; in short: as §1
Mus musculus [3] = assay: In vivo antitumor activity was determined against P388 leukemia cells expressed as treated/control at the dose of 40 mg/kg; type: functional
In short: (§2)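 Following NCI protocols, 10^6 viable P388 leukemia cells were inoculated ip on day 0 into male or female CDF1 hybrid mice, 10 per test group. Compounds in distilled water were given ip (0.1 mL/10 g body weight) at various doses on days 1–5. T/C = median survival day of treated / median survival day of negative controls × 100.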

Mus musculus [4] = assay: In vivo antitumor activity was evaluated on L1210 leukemia model and weight change in tumors was determined at 2.5 mg/kg dosage concentration.; type: functional
Mus musculus [5] = assay: In vivo antitumor activity was evaluated on L1210 leukemia model and percent of treated/control of tumor cells was determined at 5 mg/kg dosage concentration; type: functional
In short: (§3)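 Following NCI protocols, 10^5 viable L1210 leukemia cells were inoculated ip on day 0 into male or female CDF1 hybrid mice, 10 per test group. Compounds in distilled water were dosed ip (0.1 mL/10 g body weight) daily on days 1–5. T/C = median survival day of treated mice / median survival day of negative controls × 100.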

Mus musculus [6] = assay: In vivo antitumor activity was evaluated on L1210 leukemia model and number of survivors (animals) was determined at 5 mg/kg dosage concentration; number of survivors given as 0/10; type: functional; in short: as §1
Mus musculus [7] = assay: In vivo antitumor activity was evaluated on L1210 leukemia model and percent of treated/control of tumor cells was determined at 2.5 mg/kg dosage concentration.; type: functional; in short: as §3
Mus musculus [8] = assay: In vivo antitumor activity was evaluated on L1210 leukemia model and percent of treated/control of tumor cells was determined at 50 mg/kg dosage concentration; type: functional; in short: as §3
Mus musculus [9] = assay: In vivo antitumor activity was evaluated on L1210 leukemia model and number of survivors (animals) was determined at 1.25 mg/kg dosage concentration; number of survivors given as 0/10; type: functional; in short: as §1
Mus musculus [10] = assay: In vivo antitumor activity was evaluated on L1210 leukemia model and percent of treated/control of tumor cells was determined at 40 mg/kg dosage concentration; type: functional; in short: as §3
Mus musculus [11] = assay: In vivo antitumor activity was evaluated on L1210 leukemia model and weight change in tumors was determined at 5 mg/kg dosage concentration; type: functional
Mus musculus [12] = assay: In vivo antitumor activity was determined against P388 leukemia cells expressed as treated/control at the dose of 10 mg/kg; type: functional; in short: as §2
Mus musculus [13] = assay: In vivo antitumor activity was determined against P388 leukemia cells expressed as treated/control at the dose of 50 mg/kg; type: functional; in short: as §2
L1210 = assay: (§4) In vitro cytotoxicity against L1210 cells was determined after 48 hours of incubation; type: functional, Mus musculus; settings: Mus musculus, L1210, 48 h; read-out: ID50 (the source's name)
In short: (§5)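 Exponentially growing L1210 cells were cultured in RPMI 1640 with 2 mM glutamine, penicillin/streptomycin and 10% fetal calf serum, under 5% CO2 at 37 °C. Drugs dissolved in distilled water were added to cells at 0.8 × 10^5 cells/mL for 48 h, then cells were counted. ID50 was estimated by regression of dose-response data, as the mean of two values from two independent experiments.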

Mus musculus [14] = assay: In vivo antitumor activity was evaluated on L1210 leukemia model and weight change in tumors was determined at 40 mg/kg dosage concentration; type: functional
Mus musculus [15] = assay: In vivo antitumor activity was evaluated on L1210 leukemia model and weight change in tumors was determined at 50 mg/kg dosage concentration; type: functional
Mus musculus [16] = assay: In vivo antitumor activity was evaluated on L1210 leukemia model and percent of treated/control of tumor cells was determined at 20 mg/kg dosage concentration; type: functional; in short: as §1
Mus musculus [17] = assay: In vivo antitumor activity was evaluated on L1210 leukemia model and weight change in tumors was determined at 20 mg/kg dosage concentration; type: functional
Mus musculus [18] = assay: In vivo antitumor activity was evaluated on L1210 leukemia model and number of survivors (animals) was determined at 40 mg/kg dosage concentration; number of survivors given as 0/10; type: functional; in short: as §1
Mus musculus [19] = assay: In vivo antitumor activity was determined against P388 leukemia cells expressed as number of animals survived; type: functional
In short: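 P388 leukemia, 10^6 viable cells inoculated ip on day 0 into CDF1 hybrid male or female mice, 10 mice per group. Compounds were given ip in distilled water (0.1 mL/10 g body weight) at various doses on days 1-5. Vehicle controls were treated the same way. NCI protocols were followed.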

Mus musculus [20] = assay: In vivo antitumor activity was evaluated on L1210 leukemia model and number of survivors (animals) was determined at 50 mg/kg dosage concentration; number of survivors given as 0/10; type: functional; in short: as §1
Mus musculus [21] = assay: In vivo antitumor activity was evaluated on L1210 leukemia model and median survival day was determined at 2.5 mg/kg dosage concentration.; type: functional; in short: as §1
Mus musculus [22] = assay: In vivo antitumor activity was evaluated on L1210 leukemia model and median survival day was determined at 1.25 mg/kg dosage concentration; type: functional; in short: as §1
Mus musculus [23] = assay: In vivo antitumor activity was evaluated on L1210 leukemia model and number of survivors (animals) was determined at 2.5 mg/kg dosage concentration; number of survivors given as 0/10; type: functional; in short: as §1
Mus musculus [24] = assay: In vivo antitumor activity was evaluated on L1210 leukemia model and median survival day was determined at 40 mg/kg dosage concentration; type: functional; in short: as §1
Mus musculus [25] = assay: In vivo antitumor activity was evaluated on L1210 leukemia model and median survival day was determined at 5 mg/kg dosage concentration; type: functional; in short: as §1
Mus musculus [26] = assay: In vivo antitumor activity was evaluated on L1210 leukemia model and percent of treated/control of tumor cells was determined at 1.25 mg/kg dosage concentration; type: functional; in short: as §3
Mus musculus [27] = assay: In vivo antitumor activity was evaluated on L1210 leukemia model and percent of treated/control of tumor cells was determined at 10 mg/kg dosage concentration; type: functional; in short: as §3
Mus musculus [28] = assay: In vivo antitumor activity was evaluated on L1210 leukemia model and number of survivors (animals) was determined at 10 mg/kg dosage concentration; number of survivors given as 3/10; type: functional; in short: as §1
Mus musculus [29] = assay: In vivo antitumor activity was evaluated on L1210 leukemia model and median survival day was determined at 10 mg/kg dosage concentration; type: functional; in short: as §1
Mus musculus [30] = assay: In vivo antitumor activity was evaluated on L1210 leukemia model and weight change in tumors was determined at 10 mg/kg dosage concentration; type: functional
Calf thymus DNA = assay: Binding affinity for DNA by ethidium bromide displacement assay; type: nucleic-acid assay; settings: Bos taurus
In short: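 Competitive ethidium bromide displacement with calf thymus DNA at 10 µg/mL in 20 mM Na phosphate buffer, 0.1 M NaCl, 1 mM EDTA, pH 7.4. The apparent DNA affinity constant is given in 10^6 M^-1 ± standard deviation, from 6 values across two independent experiments.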

Mus musculus [31] = assay: In vivo antitumor activity was evaluated on L1210 leukemia model and weight change in tumors was determined at 1.25 mg/kg dosage concentration; type: functional
Mus musculus [32] = assay: In vivo antitumor activity was evaluated on L1210 leukemia model and median survival day was determined at 20 mg/kg dosage concentration; type: functional; in short: as §1
Mus musculus [33] = assay: In vivo antitumor activity was determined against P388 leukemia cells expressed as treated/control at the dose of 20 mg/kg; type: functional; in short: as §2
Mus musculus [34] = assay: In vivo antitumor activity was evaluated on L1210 leukemia model and number of survivors (animals) was determined at 20 mg/kg dosage concentration; type: functional; in short: as §1
Mus musculus [35] = assay: In vivo antitumor activity was determined against P388 leukemia cells expressed as treated/control at the dosage of (0.3-40)mg/kg; IA= inactive; type: functional, organism-based; in short: as §2
[36] = as §4; type: cell-based; settings: mouse, read-out: ID50; in short: as §5
Mus musculus [37] = assay: In vivo antitumor activity was determined against P388 leukemia cells expressed as treated/control at the dose of 60 mg/kg; T = toxic at this dose; type: organism-based; parameters: dose 60 mg/kg; in short: as §2
Mus musculus [38] = assay: In vivo antitumor activity was determined against P388 leukemia cells expressed as treated/control at the dose of 80 mg/kg;T = toxic at this dose; type: organism-based; parameters: dose 80 mg/kg; in short: as §2
Mus musculus [39] = assay: In vivo antitumor activity was determined against P388 leukemia cells expressed as treated/control at the dose of (2.5-40)mg/kg; IA = Inactive; type: functional, organism-based; in short: as §2
Mus musculus [40] = assay: In vivo antitumor activity was determined against P388 leukemia cells expressed as treated/control at the dose of (5-20)mg/kg; IA = Inactive; type: functional, organism-based; in short: as §2
Mus musculus [41] = assay: In vivo antitumor activity was determined against P388 leukemia cells expressed as treated/control at the dose of 50 mg/kg;T = toxic at this dose; type: organism-based; parameters: dose 50 mg/kg; in short: as §2
Mus musculus [42] = assay: In vivo antitumor activity was determined against P388 leukemia cells expressed as treated/control at the dose of 5 mg/kg; type: functional; in short: as §2

SMILES: Cc1c[nH]c(NCCCN(C)C)c2c3cnccc3nc1-2
- Median survival day (Mus musculus [1]): 8.2
- Survivors (Mus musculus [2]): 0
- T/C (Mus musculus [3]): 184
- Weight changes (Mus musculus [4]): 0.3 g
- T/C (Mus musculus [5]): 152%
- Survivors (Mus musculus [6]): 0
- T/C (Mus musculus [7]): 140%
- T/C (Mus musculus [8]): 89%
- Survivors (Mus musculus [9]): 0
- T/C (Mus musculus [10]): 100%
- Weight changes (Mus musculus [11]): 0.3 g
- T/C (Mus musculus [12]): 156
- T/C (Mus musculus [13]): 181
- IC50 (L1210): 0.16 µM
- Weight changes (Mus musculus [14]): -1.1 g
- Weight changes (Mus musculus [15]): -2.4 g
- T/C (Mus musculus [16]): 169.5%
- Weight changes (Mus musculus [17]): -1.7 g
- Survivors (Mus musculus [18]): 0
- Survivors (Mus musculus [19]): 1
- Survivors (Mus musculus [20]): 0
- Median survival day (Mus musculus [21]): 12.9
- Median survival day (Mus musculus [22]): 11.75
- Survivors (Mus musculus [23]): 0
- Median survival day (Mus musculus [24]): 9.25
- Median survival day (Mus musculus [25]): 14
- T/C (Mus musculus [26]): 127.5%
- T/C (Mus musculus [27]): 177%
- Survivors (Mus musculus [28]): 3
- Median survival day (Mus musculus [29]): 16.25
- Weight changes (Mus musculus [30]): 0.5 g
- K aff (Calf thymus DNA): 20000 M⁻¹
- Weight changes (Mus musculus [31]): 0.3 g
- Median survival day (Mus musculus [32]): 15.6
- T/C (Mus musculus [33]): 186

SMILES: O=c1[nH]cc(F)c(=O)[nH]1 [FLUOROURACIL]
- Survivors (Mus musculus [34]): 10
- T/C (Mus musculus [16]): 196%
- Weight changes (Mus musculus [17]): 0.1 g
- Survivors (Mus musculus [19]): 0
- Median survival day (Mus musculus [32]): 18

SMILES: CCN(CC)CCCNc1ncc(C)c2c1c1cnccc1n2CC
- T/C (Mus musculus [35]): inactive
- K aff (Calf thymus DNA): 17000 M⁻¹
- CC50 at 48 h [36]: 1.4 µM
- T/C (Mus musculus [37]): Toxic

SMILES: CCNCCCNc1[nH]cc(C)c2nc3ccncc3c1-2
- IC50 (L1210): 17.4 µM
- T/C (Mus musculus [38]): Toxic
- T/C (Mus musculus [39]): inactive
- K aff (Calf thymus DNA): 25000 M⁻¹

SMILES: CCN(CC)CCCCNc1[nH]cc(C)c2nc3ccncc3c1-2
- T/C (Mus musculus [40]): inactive
- T/C (Mus musculus [41]): Toxic
- IC50 (L1210): 12 µM
- K aff (Calf thymus DNA): 30000 M⁻¹

SMILES: Cc1cnc(NCCCN(C)C)c2c3cnccc3n(C)c12
- T/C (Mus musculus [3]): 173
- T/C (Mus musculus [12]): 150
- K aff (Calf thymus DNA): 40000 M⁻¹
- T/C (Mus musculus [42]): 136
- T/C (Mus musculus [33]): 167
